# FGF22 binding – shifts melting point of recombinant human FGF22; Q9HCT0; recombinant FGF22 thermal shift, SYPRO orange fluorescence; percent of sucrose octasulfate shift, DMSO zero; activity (Tm shift, normalised), % at 9.99 µM; actives 1.5% (n = 340,000); AID 651658;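 active = mean Tm shift, scaled 0 neutral to 100 positive control, at about 1.3% or above, every replicate too, limit read from the data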
# E-selectin induc – induces E-selectin expression in human endothelial cells. P16581. HUVEC E-selectin immunofluorescence imaging; normalized: neutral wells 0, TNF-alpha wells 100. activation, % at 7.58 µM. actives 0.37% (n = 260,000). AID 686992;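 active = mean E-selectin-positive cell signal at least 10% of the positive control, reached in at least 60% of replicates, without over 20% cell loss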
# Target sequence (P16581 whole entry, looked up): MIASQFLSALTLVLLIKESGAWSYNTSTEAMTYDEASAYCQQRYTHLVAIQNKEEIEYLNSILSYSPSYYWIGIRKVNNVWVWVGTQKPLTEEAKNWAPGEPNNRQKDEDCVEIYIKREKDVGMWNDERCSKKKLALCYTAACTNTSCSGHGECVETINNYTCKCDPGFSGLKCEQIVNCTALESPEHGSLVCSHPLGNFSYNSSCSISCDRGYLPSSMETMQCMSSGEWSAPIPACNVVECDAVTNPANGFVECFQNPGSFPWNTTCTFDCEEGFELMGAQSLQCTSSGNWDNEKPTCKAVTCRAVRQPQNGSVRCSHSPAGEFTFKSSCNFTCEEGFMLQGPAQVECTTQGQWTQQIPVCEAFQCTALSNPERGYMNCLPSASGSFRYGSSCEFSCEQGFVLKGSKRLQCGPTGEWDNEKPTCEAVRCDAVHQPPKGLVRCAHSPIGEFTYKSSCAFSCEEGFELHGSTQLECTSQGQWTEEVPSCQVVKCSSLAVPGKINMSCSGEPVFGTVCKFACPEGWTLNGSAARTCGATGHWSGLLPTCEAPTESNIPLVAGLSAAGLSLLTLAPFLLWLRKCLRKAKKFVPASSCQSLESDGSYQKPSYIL
#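 Test system – human umbilical vein endothelial cells (HUVEC), E-selectin induction · Input – 3,000 HUVEC seeded per well · Buffer or medium – EGM-2, gelatin · Compound dosing – single-point compound dose · Detection – immunofluorescence imaging · Measure – percent E-selectin-positive cells · Controls – TNF-alpha high, DMSO low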
# S100A4 inh HTS – blocks human S100A4 binding to myosin IIA peptide; P26447; S100A4/TAMRA-MyoIIA peptide fluorescence polarization; inhibition, % at 10.7 µM; actives 0.14% (n = 360,000);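 active = mean inhibition of at least 70% across replicates, with every replicate also reaching that level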
# Target sequence (P26447 whole entry, looked up): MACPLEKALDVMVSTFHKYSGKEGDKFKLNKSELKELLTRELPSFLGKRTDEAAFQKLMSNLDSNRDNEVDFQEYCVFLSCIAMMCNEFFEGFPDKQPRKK
#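 assay system = human S100A4 monomer with TAMRA-labelled myosin IIA peptide | also added = labelled myosin peptide probe, 5 nM | incubation = 5 min between mix addition and reading | control set = DMSO and TFP controls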
# F508del corr – CFTR F508del correction in bronchial cells; activity (quench increase), % at 7.58 µM; actives 0.36% (n = 350,000); CFBE cells, YFP halide quenching; stimulated with forskolin plus potentiator P3; % fluorescence drop versus neutral controls;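 active = mean added fluorescence quench of at least 8% versus neutral control, with both replicates also reaching 8%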;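 also: cells transiently co-express mutant CFTR-F508del with the halide-sensitive YFP; corrector assay measuring rescue of mutant channel to the surface after 24 h compound exposure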
# Env fusion inh – blocks HIV Env-driven cell-cell fusion; actives 1.1% (n = 360,000); HeLa-JRFL Env/CEM21 cell fusion, luciferase; inhibition, % at 12.3 µM;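 active = mean replicate inhibition score of at least 50 and every replicate individually at or above 50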;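 also: 0% = plate neutral controls and 100% = maraviroc near 300 nM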
# * marks the source's active call; other numbers are inactive results; / = no result given; ! = not confirmed by another sample; [ ] = dose if it differs, or a comment. Rows were chosen to be rich in hits. Some 2.7% of all compounds tested hit in one or more screens of this group.
SMILES,FGF22 binding,E-selectin induc,S100A4 inh HTS,F508del corr,Env fusion inh
O=C(Nc1nc2cc3c(cc2s1)OCCO3)C1=COCCO1,0.1,/,8.8,0.5,64.0*
CCCN(C)C[C@H]1OCCCC[C@@H](C)Oc2ccc(NS(=O)(=O)c3cn(C)cn3)cc2C(=O)N([C@@H](C)CO)C[C@H]1C,/,-0.2,/,-0.3,9.7[16.7 µM]
C[C@@H]1CN([C@H](C)CO)C(=O)c2cccc(NC(=O)C3CCOCC3)c2O[C@@H]1CN(C)Cc1ccc(Oc2ccccc2)cc1,-0.1,380.2*,7.9,0.3,-10.3[16.7 µM]
COc1ccc(CNC(=O)C(c2ccncc2)N(C(=O)Cc2cccs2)c2ccccc2)cc1 (configuration not stated),0.0,11.6,-3.2,/,-0.4
Cn1cccc1C(=O)OCC(=O)NCCCc1ccccc1,0.1,9.2,2.6,0.2,15.5
CCC[n+]1c(C)sc2c(OC)ccc(OC)c21,43.0*,0.1,-0.4,-3.1,3.3
CCC(=O)Nc1ccc2c(c1)C(=O)N(C)C[C@H](OC)[C@@H](C)CN(Cc1ccccn1)[C@H](C)CO2,0.1,0.1,-47.9,-1.1,0.4[16.7 µM]
COc1ccc(-c2cc(=O)c3c(O)cc(O)cc3o2)cc1,0.0,0.9,1.0,9.8*,-123.2
COc1ccc(NS(=O)(=O)c2ccc(NC(=S)NCC3CCCO3)cc2)cc1 (configuration not stated),-0.3,-0.9,-5.9,-2.2,-190.1
COc1cc2c(cc1OC)C(c1ccc(-c3ccc(Cl)cc3Cl)o1)=NCC2,/,/,/,/,97.6*
C[C@@H]1CCCCO[C@@H](CN(C)S(=O)(=O)c2cn(C)cn2)[C@@H](C)CN([C@H](C)CO)C(=O)c2cc(NC(=O)CCCN(C)C)ccc2O1,-0.2,0.2,4.3,-1.0,-2.4[16.7 µM]
COc1cccc(/C=C/C(=O)OCC(=O)Nc2ccc(N3CCOCC3)cc2)c1OC,43.9*,/,0.6,2.4,-7.0
CCOCCCn1c(SCC(=O)NCc2ccco2)nc2c(sc3ccccc32)c1=O,/,/,1.4,/,56.3*
C=CC(=O)Nc1cccc(Oc2ncnc3[nH]cc(-c4cnc5ccccc5c4)c23)c1,0.8,-0.2,-8.2,-1.1,57.1*
CN(C)CCNC(=O)c1cccc2nc3cccc(F)c3nc12,-0.1,0.6,8.3,9.2*,-0.1
CC1CCCC(NC(=O)COC(=O)c2ccccc2[N+](=O)[O-])C1C (configuration not stated),43.7*,0.0,-0.3,0.6,7.3
NC(=O)CC(NC(=O)Cc1ccc(Br)cc1)c1ccc(NCc2ccc(F)cc2)c([N+](=O)[O-])c1 (configuration not stated),43.6*,0.5,-1.1,2.6,/
Oc1cccc2ccc(/C=C/c3c(F)cccc3Cl)nc12,43.1*,/,-3.3,-2.8,-177.8
COc1ccc(C2CC(c3cccc(Br)c3)=NN2c2ccc(S(N)(=O)=O)cc2)cc1 (configuration not stated),0.2,0.3,-7.0,10.4*,-14.4
COc1ccc(CN(C)C[C@@H]2Oc3ccc(NC(=O)Cc4ccccc4)cc3CC(=O)N([C@@H](C)CO)C[C@H]2C)cc1,-0.3,-0.2,83.6*,-2.5,/
O=C(CC1CC1)Nc1ccc2c(c1)[C@H]1C[C@@H](CC(=O)NC3CCCCC3)O[C@H](CO)[C@H]1O2,-0.2,0.4,0.0,2.2,-13.2[16.7 µM]
Cc1ccc(-c2ccc([C@H]3[C@H](CO)N4C(=O)CN(C(=O)c5ccc(F)cc5)C[C@@H]34)cc2)cc1,1.0,-0.5,2.0,3.2,/
O=C(NCCNS(=O)(=O)c1ccccc1)c1cc(OCC(F)(F)F)ccc1OCC(F)(F)F,/,/,/,/,-91.6
CO[C@@H]1CN(C)C(=O)c2ccc(NC(=O)Nc3ccccc3F)cc2OC[C@@H](C)N(C(C)=O)C[C@@H]1C,0.1,0.0,-5.3,-2.5,-8.1[16.7 µM]
C[C@@H]1CN([C@H](C)CO)C(=O)c2cc(N(C)C)ccc2O[C@@H]1CN(C)C,0.1,0.1,12.3,3.5,-0.2[16.7 µM]
SMILES,FGF22 binding,E-selectin induc,S100A4 inh HTS,F508del corr,Env fusion inh
Cc1ccc2nc(C)c3c(c2c1)OC(C(C)(Cl)Br)C3 (configuration not stated),-0.1,-1.5,-6.3,1.1,33.8
O=C1C2CCCCC2C(=O)N1Cc1ccccc1 (configuration not stated),43.5*,-0.5,11.5,0.5,-1.7
CC(=O)N1N=C(c2cccc(NS(C)(=O)=O)c2)CC1c1cccs1 (configuration not stated),0.0,/,21.3,-2.7,-9.1
N#Cc1ccc(-c2ccc([C@H]3[C@H](CO)N4CCCCN(S(=O)(=O)c5ccccc5)C[C@@H]34)cc2)cc1,0.2,0.2,5.6,1.6,/
COc1ccc(S(=O)(=O)N(C)C[C@@H]2Oc3c(NC(=O)Nc4ccc(F)cc4)cccc3C(=O)N([C@@H](C)CO)C[C@@H]2C)cc1,-1.0,-0.1,6.4,-0.5,29.0[16.7 µM]
O=C(C[C@@H]1CC[C@H](NC(=O)c2ccccc2)[C@H](CO)O1)Nc1ccc(-c2ccccc2)cc1,-0.4,-0.7,1.0,-0.8,16.1[16.7 µM]
CC(=O)Nc1ccc(S(=O)(=O)Nc2ccc(Cl)nn2)cc1,/,/,/,/,-4.1
CS/C(=C/[N+](=O)[O-])Nc1cccc2c1C(C)CC2(C)C (configuration not stated),43.7*,/,-14.0,0.0,-110.5
O=C(NC1=NCCS1)c1cc(-c2ccc(-c3ccccc3)cc2)nc2ccccc12,43.2*,-0.1,5.8,1.5,-119.9
N#CCC(=O)N/N=C/c1cn(Cc2cccc3ccccc23)c2ccccc12,-0.1,0.6,2.3,11.0*,-118.2
C[C@@H]1CN([C@H](C)CO)C(=O)Cc2cc(NC(=O)Cc3cn(C)c4ccccc34)ccc2O[C@H]1CN(C)C(=O)Nc1ccccc1,-0.1,0.0,-0.7,0.7,5.5[16.7 µM]
CNC[C@H]1OCCCC[C@H](C)Oc2ccc(NS(=O)(=O)c3ccc(Cl)cc3)cc2C(=O)N([C@H](C)CO)C[C@@H]1C,/,0.1,/,-0.5,-7.3[16.7 µM]
CC(=O)N(c1ccccc1C)C1CCCC1,-0.1,/,-0.9,-2.6,/
C[C@H]1CN([C@@H](C)CO)C(=O)c2cccc(N(C)C)c2O[C@@H]1CN(C)C(=O)Nc1cccc2ccccc12,-0.7,2.5,-1.9,-0.8,20.3[16.7 µM]
Cc1ccc(S(=O)(=O)N(C)c2ccc(OCC(=O)Nc3ccc(S(C)(=O)=O)cc3)cc2)cc1,-0.2,0.0,-0.7,6.7,-51.5
COc1ccc2nc(NC(=O)CCN3C(=O)c4ccccc4C3=O)sc2c1,/,/,/,/,-31.9
C[C@@H]1CN([C@@H](C)CO)C(=O)c2cc(NC(=O)Nc3cccc4ccccc34)ccc2O[C@@H]1CN(C)C(=O)Nc1ccccc1,-0.3,0.1,2.7,1.8,/
CCN(CC)C(=O)c1oc2ccc(S(=O)(=O)N3CC(C)CC(C)C3)cc2c1C (configuration not stated),-0.4,/,0.0,9.2*,13.6
CCCNC(=O)c1onc(CSc2ccc(F)c(F)c2)c1C(=O)NCCC,36.4*,1.1,-0.6,-1.4,9.5
C[C@H](CO)N1C[C@H](C)[C@@H](CN(C)Cc2ccccc2F)Oc2cc(C3=CCCCC3)ccc2S1(=O)=O,0.0,/,12.6,-3.2,27.7[16.7 µM]
C=CCN1C(=O)[C@@]2(O[C@@H](CCn3cc([C@H](O)c4ccccc4)nn3)[C@H]([Si](C)(C)c3ccc(OC)cc3)[C@H]2C)c2cc(N3CCOC3=O)ccc21,0.2,/,-2.3,12.3*,-7.4[16.7 µM]
CCN(C(=O)COc1ccc2ccc(=O)oc2c1)C1CCCCC1,-0.3,-0.7,-4.6,17.6*,/
